In ChEMBL document CHEMBL3425457, “Identification of Novel ROS Inducers: Quinone Derivatives Tethered to Long Hydrocarbon Chains” (J Med Chem, 2015):
Activity calls are given as the source filed them. No cut-off for these calls is given here.

Assays:
Type in all cases: functional, cell-based
[1] = Induction of ROS production in HFF1 cells at 2 uM after 3 hrs by DCF-DA staining-based fluorescence assay relative to DMSO treated control; details: Homo sapiens, HFF-1
How it was run: (§1)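 HFF-1 fibroblasts were grown on cover glass at 1 × 10⁶ per well for 18–24 h and exposed to compound for 3 h. They were then stained with 10 μM DCF-DA for 30 min. Cells were fixed in 4% formaldehyde for 20 min, PBS-washed and imaged by fluorescence microscopy.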

[2] = Induction of ROS production in HFF1 cells at 10 uM after 3 hrs by DCF-DA staining-based fluorescence assay relative to DMSO treated control; details: Homo sapiens, HFF-1; how it was run: as §1
A549 [3] = assay: Induction of ROS production in human A549 cells after 3 hrs by DCF-DA staining-based fluorescence assay
How it was run: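 For probe imaging, A549 cells were seeded on cover glass at 1 × 10⁶ per well and grown 18–24 h. They were treated for 3 h, then stained 30 min with 10 μM DCF-DA, DHE or APF. Cells were fixed in 4% formaldehyde for 20 min, washed twice with PBS and viewed by fluorescence microscopy.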

A549 [4] = assay: Increase in oxidized […] level in human A549 cells at 10 uM after 4 hrs by luminescence assay
How it was run: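 Cellular GSH and GSSG levels were measured in A549 cells after 4 h of compound treatment.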

HCT-116 [5] = assay: Induction of phosphorylation of JNK1/2 in human HCT116 cells after 3 hrs by Western blot analysis
How it was run: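 A549 or HCT116 cells seeded at 6 × 10⁵ per 60 mm dish and left overnight, then exposed to compound for 3 h at 37 °C, 5% CO₂. Cells washed in cold PBS and lysed in RIPA; 25–50 μg protein (BCA) run on SDS-PAGE and transferred to PVDF. Blocked in 5% milk/TBS-T, primary antibody overnight at 4 °C, HRP secondary 1:2000 for 1 h at room temperature, ECL detection.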

A549 [6] = assay: Induction of apoptosis in human A549 cells at 10 uM after 48 hrs by FACS analysis
HCT-116 [7] = assay: Induction of apoptosis in human HCT116 cells at 10 uM after 48 hrs by FACS analysis

Compound	Activity [1]	Activity [2]	Activity (A549 [3])	Activity (A549 [4])	Activity (HCT-116 [5])	Activity (A549 [6])	Activity (HCT-116 [7])
CCCCCC/C=C\CCCCCCCCCc1cc(O)cc(OC)c1O	inactive	inactive	Active	Active	Dose-dependent effect		
CCCCCC/C=C\CCCCc1cc(O)cc(OC)c1O					Dose-dependent effect	Active	Active
